Screening results from PubChem.
MBD2 inh = blocks human MBD2 binding to methylated DNA. hit rate 0.31% among 370,000. AID 686964. inhibition, % at 4.4 µM. Q9UBB5. TR-FRET, MBD2 binding to methylated oligonucleotide; in the data active means inhibition above about 13%
Target sequence (Q9UBB5 whole entry, looked up): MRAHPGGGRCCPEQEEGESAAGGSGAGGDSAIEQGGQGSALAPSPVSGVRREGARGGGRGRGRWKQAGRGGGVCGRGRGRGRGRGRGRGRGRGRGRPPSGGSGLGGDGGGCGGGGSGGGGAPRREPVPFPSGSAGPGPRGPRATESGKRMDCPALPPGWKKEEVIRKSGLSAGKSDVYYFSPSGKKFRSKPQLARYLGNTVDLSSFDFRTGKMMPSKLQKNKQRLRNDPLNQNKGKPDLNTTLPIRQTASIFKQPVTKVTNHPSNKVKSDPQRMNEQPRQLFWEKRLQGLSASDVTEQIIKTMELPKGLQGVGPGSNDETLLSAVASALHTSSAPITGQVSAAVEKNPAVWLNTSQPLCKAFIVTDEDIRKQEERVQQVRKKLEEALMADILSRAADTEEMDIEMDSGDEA
LEDGF integ inh = blocks HIV-1 LEDGF/p75-dependent DNA integration; TR-FRET IN-LEDGF/p75 DNA integration, Eu/Cy5; inhibition, % at 3.7 µM; hit rate 0.64% among 370,000; AID 743269;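 active means inhibition above the screen-wide mean plus 3 SD, cut at about 13% in these data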;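 further: signal is the Cy5 over europium emission ratio at 671 and 618 nm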
UHRF1 MBD2 ctr = UHRF1 methyl-DNA binding inhibition; UHRF1 binding to methylated oligo, TR-FRET; inhibition, % at 4.4 µM; hit rate 0.75% among 370,000; in the data active means inhibition above about 21%;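 further: UHRF1 SRA domain binding a hemimethylated CpG hairpin DNA probe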
TCR CD3 inh = human TCR-CD3 binding inhibition; hit rate 0.37% among 360,000; inhibition, % at 9.4 µM; TAMRA-labeled TCR probe fluorescence, biochemical;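 further: recombinant mutant TCR 2C K166C tagged with TAMRA read by polarization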
ARFGAP1 inhibitor = rat ARFGAP1 inhibition | Q62848 | Arfgap1-stimulated ARF1 GTP hydrolysis, GDP FP detection | inhibition, % at 16.5 µM | hit rate 0.26% among 360,000;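 active means inhibition above a per-plate limit, mean inhibition of low control wells plus 3 SD, cut at about 25% in these data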
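Repeats: one replicate per compound; assay system: rat Arfgap1 catalytic domain, aa 1-136; times: enzyme reaction 120 min at 25 °C after 20 min preincubation; detection: FP of antibody-bound GDP Alexa 633 tracer, ex 620/em 688 nm; benchmarks: high control wells lacking Arfgap1, low control full reaction with DMSO; reagent: human ARF1(Δ1-17)-GTP substrate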
ASAP1 GAP inh = inhibitors of human ASAP1 ArfGAP activity; Q9ULH1; ASAP1-stimulated ARF1 GTP hydrolysis, GDP FP detection; inhibition, % at 16.5 µM; hit rate 0.19% among 360,000; AID 624377; in the data active means inhibition above about 25%
BSA TAMRA ctr = BSA probe counter-screen for TCR-CD3 inhibitors. shares compounds with TCR CD3 inh. TAMRA-labeled BSA probe fluorescence counterscreen. inhibition, % at 9.4 µM. hit rate 10% among 1,200; in the data active means inhibition above about 23%
TCR-CD3 inh conf = confirmation of human TCR-CD3 interaction inhibitors. shares compounds with TCR CD3 inh. TAMRA-labeled TCR probe fluorescence binding assay. inhibition, % at 9.4 µM. hit rate 48% among 1,200. AID 652036
Large screens that a line does not name were inactive (follow-up assays come after a bar, where shown). Hits are enriched below; roughly 2% of the tested compounds scored in any of these assays. Unless noted, no stated cut-off is given here; in the data, active means inhibition above about 19%; inactive means the rest.

Cc1ccc(C(=O)NNC(=O)c2ccc3ccccc3c2O)cc1	TCR CD3 inh 43 | BSA TAMRA ctr inactive | TCR-CD3 inh conf 34
Cc1ccc(C(C)C)c(OCc2ccc(C(=O)N/N=C/c3ccc(C(=O)O)cc3)cc2)c1	none
COc1ccc(C(C)=O)cc1CSc1nncn1-c1ccccc1	none
CC(=O)c1nn(-c2ccccc2)cc1C(=O)c1ccc(C)cc1	none
Cc1ccc(-n2c(O)c(/C=N/NC(=O)C3COc4ccccc4O3)c3ccccc3c2=O)cc1 (stereo not given)	TCR CD3 inh 20 | BSA TAMRA ctr inactive | TCR-CD3 inh conf 34
O=C1CCC2(CCCCC2)N1	none
O=C(NNC1OC(CO)C(O)C(O)C1O)c1cccnc1 (stereo not given)	none
COc1ccc(C2=C(c3ccc([N+](=O)[O-])cc3)C(=O)OC2)cc1	none
Cc1ccc(-c2nn(-c3ccccc3)cc2C(=O)Nc2ccc(C)c(S(=O)(=O)N3CCOCC3)c2)cc1	TCR CD3 inh 69 | BSA TAMRA ctr 30 | TCR-CD3 inh conf 60
CN1CCC(OC(c2ccccc2)c2ccc(Cl)cc2)C1 (stereo not given)	TCR CD3 inh 31 | BSA TAMRA ctr inactive | TCR-CD3 inh conf inactive
COc1ccccc1C(=O)NNC(=O)c1ccc2ccccc2c1O	TCR CD3 inh 32 | BSA TAMRA ctr inactive | TCR-CD3 inh conf 38
CCOc1ccc(C(=O)CCC(=O)NNC(=O)c2ccccc2O)cc1	TCR CD3 inh 28.9 | BSA TAMRA ctr inactive | TCR-CD3 inh conf 26.2
C#CCCCN([C@@H](CC(C)C)C(=O)OC)S(=O)(=O)c1ccc(F)cc1Br	none (no result: TCR CD3 inh, ARFGAP1 inhibitor, ASAP1 GAP inh)
Cc1ccc(-c2ccc(/C=N/N3C(=O)C4C5C=CC(CC5)C4C3=O)o2)c([N+](=O)[O-])c1 (stereo not given)	TCR CD3 inh 22.5 | BSA TAMRA ctr inactive | TCR-CD3 inh conf inactive
C/C=C(/C)C(=O)Nc1cccc(C2=NOC3(C2)C[C@@H](C(N)=O)N(C(=O)c2ccc(OC)cc2)C3)c1 (stereo not given in full)	TCR CD3 inh 37.8 | BSA TAMRA ctr inactive | TCR-CD3 inh conf inactive
C/C=C(/C)C(=O)Nc1cccc(C2=NOC3(C2)C[C@H](C(N)=O)N(C(=O)c2ccccc2)C3)c1 (stereo not given in full)	none
O=C(NCCc1nc2ccccc2[nH]1)c1ccc([N+](=O)[O-])cc1	none
CCN(CC)S(=O)(=O)c1cccc(C(=O)N/N=C/c2ccc(O)c(O)c2O)c1	TCR CD3 inh 31 | BSA TAMRA ctr inactive | TCR-CD3 inh conf 29
Oc1ccccc1N=Nc1ccccc1O	TCR CD3 inh 19 | BSA TAMRA ctr inactive | TCR-CD3 inh conf inactive
C=CCN1[C@@H](C)COc2cccc(N3CCCC3)c2S1(=O)=O	none (no result: TCR CD3 inh, ARFGAP1 inhibitor, ASAP1 GAP inh)
NC(=O)[C@H]1CC2(CC(c3cccc(NC(=O)CC(c4ccccc4)c4ccccc4)c3)=NO2)CN1C(=O)CC(c1ccccc1)c1ccccc1 (stereo not given in full)	TCR CD3 inh 22.3 | BSA TAMRA ctr inactive | TCR-CD3 inh conf inactive
Oc1ccccc1-c1cnc2cccnn12	TCR CD3 inh 24.3 | BSA TAMRA ctr inactive | TCR-CD3 inh conf inactive
Cc1ccc(NC(=O)C2C3C=CC(O3)C2C(=O)O)c(C)c1 (stereo not given)	none
CNS(=O)(=O)c1cccc(C(=O)OCC(=O)NCc2ccccc2)c1	none
CCC1=NN(C(=O)c2ccccc2O)C(O)(c2ccccc2)C1 (stereo not given)	TCR CD3 inh 40 | BSA TAMRA ctr inactive | TCR-CD3 inh conf 30
O=S1(=O)CCC(n2nccc2-c2ccccc2)C1 (stereo not given)	none
C/C(Cn1cnc([N+](=O)[O-])n1)=N\NC(=O)c1ccc(O)cc1O	TCR CD3 inh 19.0 | BSA TAMRA ctr inactive | TCR-CD3 inh conf inactive
O=C(Nc1ccc(Cl)cc1)Nc1ccc(Cl)c(Cl)c1	TCR CD3 inh 22.1 | BSA TAMRA ctr inactive | TCR-CD3 inh conf 19.2
C[C@H](O)[C@@H]1CN2CCc3ccc(-c4ccc5c(c4)OCO5)cc3[C@@H]2C[C@@H]1N(C)C(=O)Nc1ccccc1	none (no result: TCR CD3 inh, ARFGAP1 inhibitor, ASAP1 GAP inh)
COc1cc(C=NNC(=O)Cn2nc(C)cc2C)ccc1OC(=O)C1CC1	TCR CD3 inh 30 | BSA TAMRA ctr inactive | TCR-CD3 inh conf inactive
CN(C)C1(CNC(=O)c2cccc(S(=O)(=O)NCc3ccccc3)c2)CCCCC1	none
